Results pooled from the literature.
Target: Serine/threonine-protein kinase BRSK1 (BRSK1, Homo sapiens, UniProt Q8TDC3)
One construct used (Q8TDC3 1-778): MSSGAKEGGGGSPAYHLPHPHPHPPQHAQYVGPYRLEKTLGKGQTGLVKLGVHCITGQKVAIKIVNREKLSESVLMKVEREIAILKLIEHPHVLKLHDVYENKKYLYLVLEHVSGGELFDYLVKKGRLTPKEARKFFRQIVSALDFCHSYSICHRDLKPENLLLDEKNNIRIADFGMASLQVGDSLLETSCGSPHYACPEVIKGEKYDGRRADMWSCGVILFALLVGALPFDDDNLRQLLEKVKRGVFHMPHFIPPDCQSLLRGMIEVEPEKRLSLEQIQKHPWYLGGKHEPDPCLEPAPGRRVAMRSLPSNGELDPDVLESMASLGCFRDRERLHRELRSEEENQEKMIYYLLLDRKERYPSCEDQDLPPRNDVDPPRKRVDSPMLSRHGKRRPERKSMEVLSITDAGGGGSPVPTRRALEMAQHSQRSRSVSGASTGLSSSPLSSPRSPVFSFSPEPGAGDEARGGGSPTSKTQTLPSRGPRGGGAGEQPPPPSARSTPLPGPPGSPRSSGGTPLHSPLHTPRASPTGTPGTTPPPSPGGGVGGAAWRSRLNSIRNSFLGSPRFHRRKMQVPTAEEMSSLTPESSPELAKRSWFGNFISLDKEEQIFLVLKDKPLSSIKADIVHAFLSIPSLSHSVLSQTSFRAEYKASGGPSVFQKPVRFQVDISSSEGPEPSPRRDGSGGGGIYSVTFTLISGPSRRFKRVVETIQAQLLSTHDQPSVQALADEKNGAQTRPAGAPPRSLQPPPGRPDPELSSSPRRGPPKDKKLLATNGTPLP

Structure (SMILES)	assay	setting	endpoint	result
COc1ccc2[nH]c3c4[nH]c5ccc(OC)cc5c4c4c(c3c2c1)C(=O)NC4=O	binding	1 µM	remaining binding	10%
C=CC(=O)N1CCC([C@@H]2CCNc3c(C(N)=O)c(-c4ccc(Oc5ccccc5)cc4)nn32)CC1	enzyme activity, inhibitor	1 µM	inhibition	0%
C1=C/COCc2cc(ccc2OCCN2CCCC2)Nc2nccc(n2)-c2cccc(c2)COC/1	binding	0.1 µM	remaining binding	99%
Cc1ccc(NC(=O)c2ccnc(C(F)(F)F)c2)cc1-c1cc(OCCO)nc(N2CCOCC2)c1	binding	1 µM	remaining binding	93%
C#Cc1cc(-c2cc(Nc3nc(N[C@@H](C)c4ccc(F)cn4)ncc3Cl)n[nH]2)ccc1C=O	enzyme activity, inhibitor	0.2 µM	inhibition	10.3%
CCCCC(=O)Nc1ccc(-c2ccc3ncn(CCC)c(=O)c3c2)cn1	binding, competition with immobilised ligand	0.5 µM	remaining binding	100%
CO[C@@H]1[C@H](N(C)C(=O)c2ccccc2)C[C@H]2O[C@]1(C)n1c3ccccc3c3c4c(c5c6ccccc6n2c5c31)C(=O)NC4	enzyme activity, inhibitor	1 µM	inhibition	48%
COc1ccc2oc(-c3ccc4nc(N)oc4c3)c/c(=N\c3ccccc3NC(=O)CCN)c2c1	binding	1 µM	remaining binding	103%
